Legend:
[1] = biological target: T1, Prostaglandin G/H synthase 1 (Ovis aries, UniProt P05979); test: Inhibition of ovine COX1 assessed as reduction in PGH2 production by enzyme immunoassay
T1 sequence (P05979 whole entry): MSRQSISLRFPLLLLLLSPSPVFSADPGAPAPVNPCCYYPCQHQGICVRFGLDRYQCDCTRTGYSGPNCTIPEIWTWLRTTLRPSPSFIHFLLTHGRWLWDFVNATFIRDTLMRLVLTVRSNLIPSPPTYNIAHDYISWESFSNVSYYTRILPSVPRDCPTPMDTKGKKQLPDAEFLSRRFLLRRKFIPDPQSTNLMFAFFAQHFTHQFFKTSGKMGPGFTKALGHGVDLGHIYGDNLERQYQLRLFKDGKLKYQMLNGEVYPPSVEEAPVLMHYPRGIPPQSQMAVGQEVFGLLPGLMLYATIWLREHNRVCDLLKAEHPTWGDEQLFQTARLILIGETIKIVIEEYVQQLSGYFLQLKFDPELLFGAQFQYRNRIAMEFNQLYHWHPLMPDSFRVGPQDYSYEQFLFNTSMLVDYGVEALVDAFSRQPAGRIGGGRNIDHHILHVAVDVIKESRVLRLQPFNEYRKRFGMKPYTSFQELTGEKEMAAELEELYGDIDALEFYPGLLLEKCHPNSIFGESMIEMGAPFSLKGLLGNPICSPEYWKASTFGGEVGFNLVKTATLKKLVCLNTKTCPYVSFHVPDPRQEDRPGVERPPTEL

Rattus norvegicus [2] = test: Antiinflammatory activity in Sprague-Dawley rat assessed as inhibition of carrageenan-induced paw edema at 70 mg/kg, po pretreated for 1 hr followed by carrageenan challenge and measured after 3 hrs by plethysmometer relative to control; format: functional
How it was run: (§1)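 Modified Winter's method in young adult male Sprague-Dawley rats (160-200 g, groups of six), starved 24 h. Oral dose given 1 h before subplantar injection of 0.1 mL 1% carrageenan in sterile pyrogen-free 0.9% NaCl. Paw volume measured by water displacement plethysmometry before and at 3 and 4 h. % inhibition vs controls; mean ± S.E.M.; unpaired one-tailed Student's t-test.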

Rattus norvegicus [3] = test: Antiinflammatory activity in Sprague-Dawley rat assessed as inhibition of carrageenan-induced paw edema at 70 mg/kg, po pretreated for 1 hr followed by carrageenan challenge and measured after 4 hrs by plethysmometer relative to control; format: functional; how it was run: as §1
Rattus norvegicus [4] = test: Toxicity in Sprague-Dawley rat at 70 mg/kg, po; format: organism-based; conditions: in vivo
Mus musculus [5] = test: Analgesic activity in CD1 mouse assessed as inhibition of acetic acid-induced writhings at 10 mg/kg, po pretreated for 30 mins followed by acetic acid challenge for 5 mins and measured for 30 mins relative to control; format: functional
How it was run: (§2)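 Male Swiss CD1 mice, 4-5 weeks, 25 ± 5 g, acclimatized one week. Dose adjusted to body weight and given orally by feeding needle 30 min before i.p. acetic acid (25 mg/kg; 0.25 mL/25 g). NaCl solution served as control. […] Mean ± S.E.M., at least four mice; one-way ANOVA with Student-Newman-Keuls.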

Mus musculus [6] = test: Analgesic activity in CD1 mouse assessed as inhibition of acetic acid-induced writhings at 20 mg/kg, po pretreated for 30 mins followed by acetic acid challenge for 5 mins and measured for 30 mins relative to control; format: functional; how it was run: as §2
Mus musculus [7] = test: Analgesic activity in CD1 mouse assessed as inhibition of acetic acid-induced writhings at 70 mg/kg, po pretreated for 30 mins followed by acetic acid challenge for 5 mins and measured for 30 mins relative to control; format: functional; how it was run: as §2
Mus musculus [8] = test: Analgesic activity in CD1 mouse assessed as inhibition of acetic acid-induced writhings at 70 mg/kg, po pretreated for 30 mins followed by acetic acid challenge; format: functional, organism-based; conditions: TDE = time-dependent effect; how it was run: as §2
Rattus norvegicus [9] = test: Ulcerogenicity in Sprague-Dawley rat assessed as gastric lessions at 70 mg/kg, po measured after 4 hrs; format: toxicity, organism-based; conditions: in vivo
How it was run: (§3)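 Male Sprague-Dawley rats, 180 ± 20 g, acclimatized one week, 3 per group. Oral dosing by feeding needle, adjusted to body weight; saline and carboxymethylcellulose served as controls. Killed 4 h after dosing; stomach opened along the greater curvature, rinsed with saline, and lesions scored under a magnifying glass.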

HT-29 = test: Growth inhibition of human HT-29 cells by MTT assay; format: cell-based
Rattus norvegicus [10] = test: Ulcerogenicity in Sprague-Dawley rat assessed as hyperemia at 70 mg/kg, po measured after 4 hrs; format: toxicity, organism-based; conditions: in vivo; how it was run: as §3

SMILES | IC50 [1] [nM] | IC50 (HT-29) [µM] | inhibition in vivo at 70 mg/kg (Rattus norvegicus [2]) [%] | inhibition in vivo at 70 mg/kg (Rattus norvegicus [3]) [%] | Activity (Rattus norvegicus [4]) | inhibition in vivo at 10 mg/kg (Mus musculus [5]) [%] | inhibition in vivo at 20 mg/kg (Mus musculus [6]) [%] | inhibition in vivo at 70 mg/kg (Mus musculus [7]) [%] | inhibition (Mus musculus [8]) | Activity (Rattus norvegicus [9]) | Activity (Rattus norvegicus [10])
CS(=O)(=O)c1cccc(Oc2ccccc2)c1 | 4890 | – | 27.8 | 25.4 | Non-Toxic | – | – | – | – | – | –
CC(C(=O)O)c1cccc(Oc2ccccc2)c1 (configuration not stated) [FENOPROFEN] | 2730 | – | – | – | – | – | – | – | – | – | –
CC(C(=O)O)c1cccc(C(=O)c2ccccc2)c1 (configuration not stated) [KETOPROFEN] | 110 | – | – | – | – | – | – | – | – | – | –
CC(C)Cc1ccc(S(C)(=O)=O)cc1 | 7020 | – | 9.6 | 9.5 | Non-Toxic | – | – | – | – | – | –
CN1c2ccccc2Sc2ccc(CC(=O)O)cc21 [METIAZINIC ACID] | 6230 | – | – | – | – | – | – | – | – | – | –
CC(C)Cc1ccc(C(C)C(=O)O)cc1 (configuration not stated) [IBUPROFEN] | – | – | – | 23.9 | – | 48 | 53 | 66.7 | – | – | –

Now from value to molecule, other results behind:

IC50 [1] [nM] | IC50 (HT-29) [µM] | SMILES | inhibition in vivo at 70 mg/kg (Rattus norvegicus [2]) [%] | inhibition in vivo at 70 mg/kg (Rattus norvegicus [3]) [%] | Activity (Rattus norvegicus [4]) | inhibition in vivo at 10 mg/kg (Mus musculus [5]) [%] | inhibition in vivo at 20 mg/kg (Mus musculus [6]) [%] | inhibition in vivo at 70 mg/kg (Mus musculus [7]) [%] | inhibition (Mus musculus [8]) | Activity (Rattus norvegicus [9]) | Activity (Rattus norvegicus [10])
1360 | – | CN1c2ccccc2Sc2ccc(S(C)(=O)=O)cc21 | – | – | Non-Toxic | – | – | – | – | – | –
5290 | – | CS(=O)(=O)c1ccc(C(=O)c2ccc(Cl)cc2)cc1 | 14.9 | 18.9 | Non-Toxic | – | – | – | – | – | –
180 | > 200 | CS(=O)(=O)c1ccc(C(=O)c2ccoc2)cc1 | 27.6 | 25.9 | Non-Toxic | 45.9 | 50.5 | 64.9 | Tde | Non-Toxic | –
390 | > 200 | COc1ccc2c(c1)c(S(C)(=O)=O)c(C)n2C(=O)c1ccc(Cl)cc1 | 29.9 | 32.5 | Non-Toxic | – | – | – | – | – | –
40 | > 200 | COc1ccc2cc(S(C)(=O)=O)ccc2c1 | 29.4 | 34.6 | Non-Toxic | 49.3 | 56.2 | 60.1 | Tde | Non-Toxic | Toxic
